Laboratory results from ChEMBL document CHEMBL1212785, “In vitro potency of CXA-101, a novel cephalosporin, against Pseudomonas aeruginosa displaying various resistance phenotypes, including multidrug resistance” (2010).
Converted amounts (≈) assume the structure as drawn.

Key:
Assay type in all cases: functional
Pseudomonas aeruginosa [1] = experiment: Antimicrobial activity against imipenem resistant Pseudomonas aeruginosa isolates by broth microdilution method
Summary of the method: (§1)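 Nonduplicate, nonurine, drug-resistant clinical isolates collected from 40 US hospitals, October 2005 to March 2008. MICs determined by CLSI reference broth microdilution. The cephalosporin was tested alone and with tazobactam fixed at 4 μg/ml. Comparators were tested by the same method. P. aeruginosa ATCC 27853 served as quality control, with ranges of 0.25 to 1 μg/ml for both regimens.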

Pseudomonas aeruginosa [2] = experiment: Antimicrobial activity against piperacillin-tazobactam resistant Pseudomonas aeruginosa isolates by broth microdilution method; summary of the method: as §1
Pseudomonas aeruginosa [3] = experiment: Antimicrobial activity against multidrug resistant Pseudomonas aeruginosa isolates by broth microdilution method; summary of the method: as §1
Pseudomonas aeruginosa [4] = experiment: Antimicrobial activity against Ceftazidime resistant Pseudomonas aeruginosa isolates by broth microdilution method; summary of the method: as §1
Pseudomonas aeruginosa [5] = experiment: Antimicrobial activity against drug resistant Pseudomonas aeruginosa isolates by broth microdilution method; summary of the method: as §1
Pseudomonas aeruginosa [6] = experiment: Antimicrobial activity against tobramycin resistant Pseudomonas aeruginosa isolates by broth microdilution method; summary of the method: as §1

CO/N=C(\C(=O)N[C@@H]1C(=O)N2C(C(=O)[O-])=C(C[N+]3(C)CCCC3)CS[C@H]12)c1csc(N)n1 [CEFEPIME]
MIC50 (Pseudomonas aeruginosa [1]): 8 µg/mL (≈ 16.6 µM) | MIC90 (Pseudomonas aeruginosa [1]): 32 µg/mL (≈ 66.6 µM) | MIC50 (Pseudomonas aeruginosa [2]): 16 µg/mL | MIC90 (Pseudomonas aeruginosa [2]): 32 µg/mL | MIC50 (Pseudomonas aeruginosa [3]): 16 µg/mL (≈ 33.3 µM) | MIC90 (Pseudomonas aeruginosa [3]): 64 µg/mL (≈ 133 µM) | MIC50 (Pseudomonas aeruginosa [4]): 256 µg/mL (≈ 533 µM) | MIC90 (Pseudomonas aeruginosa [4]): 256 µg/mL (≈ 533 µM) | MIC50 (Pseudomonas aeruginosa [5]): 16 µg/mL (≈ 33.3 µM) | MIC90 (Pseudomonas aeruginosa [5]): 64 µg/mL (≈ 133 µM)

CC(C)(O/N=C(\C(=O)N[C@@H]1C(=O)N2C(C(=O)[O-])=C(C[n+]3ccccc3)CS[C@H]12)c1csc(N)n1)C(=O)O [CEFTAZIDIME]
MIC50 (Pseudomonas aeruginosa [1]): 16 µg/mL (≈ 29.3 µM) | MIC90 (Pseudomonas aeruginosa [1]): 128 µg/mL (≈ 234 µM) | MIC50 (Pseudomonas aeruginosa [2]): 32 µg/mL | MIC90 (Pseudomonas aeruginosa [2]): 128 µg/mL | MIC50 (Pseudomonas aeruginosa [3]): 64 µg/mL (≈ 117 µM) | MIC90 (Pseudomonas aeruginosa [3]): 256 µg/mL (≈ 468 µM) | MIC50 (Pseudomonas aeruginosa [4]): 16 µg/mL (≈ 29.3 µM) | MIC90 (Pseudomonas aeruginosa [4]): 64 µg/mL (≈ 117 µM) | MIC50 (Pseudomonas aeruginosa [5]): 16 µg/mL (≈ 29.3 µM) | MIC90 (Pseudomonas aeruginosa [5]): 128 µg/mL (≈ 234 µM)

NC[C@H]1O[C@H](O[C@H]2[C@H](O)[C@@H](O[C@H]3O[C@H](CO)[C@@H](O)[C@H](N)[C@H]3O)[C@H](N)C[C@@H]2N)[C@H](N)C[C@@H]1O [TOBRAMYCIN]
MIC50 (Pseudomonas aeruginosa [1]): 1 µg/mL (≈ 2.14 µM) | MIC90 (Pseudomonas aeruginosa [1]): 64 µg/mL (≈ 137 µM) | MIC50 (Pseudomonas aeruginosa [2]): 1 µg/mL | MIC90 (Pseudomonas aeruginosa [2]): 4 µg/mL | MIC50 (Pseudomonas aeruginosa [3]): 128 µg/mL (≈ 274 µM) | MIC90 (Pseudomonas aeruginosa [3]): 256 µg/mL (≈ 548 µM) | MIC50 (Pseudomonas aeruginosa [6]): 32 µg/mL (≈ 68.4 µM) | MIC90 (Pseudomonas aeruginosa [6]): 128 µg/mL (≈ 274 µM) | MIC50 (Pseudomonas aeruginosa [4]): 1 µg/mL (≈ 2.14 µM) | MIC90 (Pseudomonas aeruginosa [4]): 4 µg/mL (≈ 8.56 µM) | MIC50 (Pseudomonas aeruginosa [5]): 2 µg/mL (≈ 4.28 µM) | MIC90 (Pseudomonas aeruginosa [5]): 128 µg/mL (≈ 274 µM)

Cn1c(N)c(NC(=O)NCCN)c[n+]1CC1=C(C(=O)O)N2C(=O)[C@@H](NC(=O)/C(=N\OC(C)(C)C(=O)[O-])c3nsc(N)n3)[C@H]2SC1 [CEFTOLOZANE]
MIC50 (Pseudomonas aeruginosa [1]): 2 µg/mL (≈ 3 µM) | MIC90 (Pseudomonas aeruginosa [1]): 8 µg/mL (≈ 12 µM) | MIC50 (Pseudomonas aeruginosa [2]): 2 µg/mL | MIC90 (Pseudomonas aeruginosa [2]): 8 µg/mL | MIC50 (Pseudomonas aeruginosa [3]): 2 µg/mL (≈ 3 µM) | MIC90 (Pseudomonas aeruginosa [3]): > 64 µg/mL | MIC50 (Pseudomonas aeruginosa [6]): 2 µg/mL (≈ 3 µM) | MIC90 (Pseudomonas aeruginosa [6]): 64 µg/mL (≈ 96 µM) | MIC50 (Pseudomonas aeruginosa [4]): 4 µg/mL (≈ 6 µM) | MIC90 (Pseudomonas aeruginosa [4]): 16 µg/mL (≈ 24 µM) | MIC50 (Pseudomonas aeruginosa [5]): 2 µg/mL (≈ 3 µM) | MIC90 (Pseudomonas aeruginosa [5]): 2 µg/mL (≈ 3 µM)

C[C@@H](O)[C@H]1C(=O)N2C(C(=O)O)=C(S[C@@H]3CN[C@H](C(=O)N(C)C)C3)[C@H](C)[C@H]12 [MEROPENEM]
MIC50 (Pseudomonas aeruginosa [1]): 16 µg/mL (≈ 41.7 µM) | MIC90 (Pseudomonas aeruginosa [1]): 32 µg/mL (≈ 83.4 µM) | MIC50 (Pseudomonas aeruginosa [2]): 2 µg/mL | MIC90 (Pseudomonas aeruginosa [2]): 32 µg/mL | MIC50 (Pseudomonas aeruginosa [3]): 16 µg/mL (≈ 41.7 µM) | MIC90 (Pseudomonas aeruginosa [3]): 128 µg/mL (≈ 334 µM) | MIC50 (Pseudomonas aeruginosa [6]): 16 µg/mL (≈ 41.7 µM) | MIC90 (Pseudomonas aeruginosa [6]): 128 µg/mL (≈ 334 µM) | MIC50 (Pseudomonas aeruginosa [4]): 4 µg/mL (≈ 10.4 µM) | MIC90 (Pseudomonas aeruginosa [4]): 32 µg/mL (≈ 83.4 µM) | MIC50 (Pseudomonas aeruginosa [5]): 8 µg/mL (≈ 20.9 µM) | MIC90 (Pseudomonas aeruginosa [5]): 32 µg/mL (≈ 83.4 µM)

O=C(O)c1cn(C2CC2)c2cc(N3CCNCC3)c(F)cc2c1=O [CIPROFLOXACIN]
MIC50 (Pseudomonas aeruginosa [1]): 8 µg/mL (≈ 24.1 µM) | MIC90 (Pseudomonas aeruginosa [1]): 64 µg/mL (≈ 193 µM) | MIC50 (Pseudomonas aeruginosa [2]): 1 µg/mL | MIC90 (Pseudomonas aeruginosa [2]): 32 µg/mL | MIC50 (Pseudomonas aeruginosa [3]): 32 µg/mL (≈ 96.6 µM) | MIC90 (Pseudomonas aeruginosa [3]): 64 µg/mL (≈ 193 µM) | MIC50 (Pseudomonas aeruginosa [6]): 32 µg/mL (≈ 96.6 µM) | MIC90 (Pseudomonas aeruginosa [6]): 128 µg/mL (≈ 386 µM) | MIC50 (Pseudomonas aeruginosa [4]): 2 µg/mL (≈ 6.04 µM) | MIC90 (Pseudomonas aeruginosa [4]): 32 µg/mL (≈ 96.6 µM)

C[C@H]1COc2c(N3CCN(C)CC3)c(F)cc3c(=O)c(C(=O)O)cn1c23.C[C@H]1COc2c(N3CCN(C)CC3)c(F)cc3c(=O)c(C(=O)O)cn1c23.O [LEVOFLOXACIN]
MIC50 (Pseudomonas aeruginosa [1]): 16 µg/mL | MIC90 (Pseudomonas aeruginosa [1]): 64 µg/mL | MIC50 (Pseudomonas aeruginosa [2]): 4 µg/mL | MIC90 (Pseudomonas aeruginosa [2]): 64 µg/mL | MIC50 (Pseudomonas aeruginosa [3]): 32 µg/mL | MIC90 (Pseudomonas aeruginosa [3]): 128 µg/mL | MIC50 (Pseudomonas aeruginosa [6]): 32 µg/mL | MIC90 (Pseudomonas aeruginosa [6]): 128 µg/mL | MIC50 (Pseudomonas aeruginosa [4]): 4 µg/mL | MIC90 (Pseudomonas aeruginosa [4]): 64 µg/mL | MIC50 (Pseudomonas aeruginosa [5]): 8 µg/mL | MIC90 (Pseudomonas aeruginosa [5]): 64 µg/mL

C[C@@H](O)[C@H]1C(=O)N2C(C(=O)O)=C(SCCNC=N)C[C@H]12 [IMIPENEM ANHYDROUS]
MIC (Pseudomonas aeruginosa [1]): 16 µg/mL (≈ 53.4 µM) | MIC50 (Pseudomonas aeruginosa [1]): 16 µg/mL (≈ 53.4 µM) | MIC90 (Pseudomonas aeruginosa [1]): 32 µg/mL (≈ 107 µM) | MIC50 (Pseudomonas aeruginosa [2]): 64 µg/mL | MIC90 (Pseudomonas aeruginosa [2]): 256 µg/mL | MIC50 (Pseudomonas aeruginosa [3]): 16 µg/mL (≈ 53.4 µM) | MIC90 (Pseudomonas aeruginosa [3]): 128 µg/mL (≈ 428 µM) | MIC50 (Pseudomonas aeruginosa [6]): 128 µg/mL (≈ 428 µM) | MIC90 (Pseudomonas aeruginosa [6]): 256 µg/mL (≈ 855 µM) | MIC50 (Pseudomonas aeruginosa [4]): 64 µg/mL (≈ 214 µM) | MIC90 (Pseudomonas aeruginosa [4]): 256 µg/mL (≈ 855 µM) | MIC50 (Pseudomonas aeruginosa [5]): 8 µg/mL (≈ 26.7 µM) | MIC90 (Pseudomonas aeruginosa [5]): 32 µg/mL (≈ 107 µM)
